As a reminder, the IC50 is the concentration that gives 50% inhibition. A high value points to lower potency.

Values after ≈ are worked out from the molar mass of the structure shown. Active and inactive are the calls of the source. No cut-off for these calls is given here.

The record followed here is ChEMBL document CHEMBL1148102, “New chlorinated diphenyl ethers from an Aspergillus species” (J Nat Prod, 2002).

In assay [1] the test system is Escherichia coli. Kind of assay: Antimicrobial activity against Escherichia coli at <200 ppm. It counts as functional, organism-based.
Assay [2] deals with Rhizoctonia solani. The assay can be described thus: Antimicrobial activity against Rhizoctonia solani at <200 ppm. It is filed as functional, organism-based. The method, boiled down: (§1)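 Antifungal test by the dialysis membrane overlay technique against the phytopathogenic fungus. Compounds were assessed at concentrations below 200 ppm.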
Assay [3] concerns Gaeumannomyces tritici. Kind of assay: Antimicrobial activity against Gaeumannomyces graminis var. tritici at <200 ppm. It is filed as functional, organism-based. An outline of the steps:
as §1

Assay [4] deals with T1, Endothelin-1 receptor (Rattus norvegicus, UniProt P26684).
T1 sequence (P26684 whole entry): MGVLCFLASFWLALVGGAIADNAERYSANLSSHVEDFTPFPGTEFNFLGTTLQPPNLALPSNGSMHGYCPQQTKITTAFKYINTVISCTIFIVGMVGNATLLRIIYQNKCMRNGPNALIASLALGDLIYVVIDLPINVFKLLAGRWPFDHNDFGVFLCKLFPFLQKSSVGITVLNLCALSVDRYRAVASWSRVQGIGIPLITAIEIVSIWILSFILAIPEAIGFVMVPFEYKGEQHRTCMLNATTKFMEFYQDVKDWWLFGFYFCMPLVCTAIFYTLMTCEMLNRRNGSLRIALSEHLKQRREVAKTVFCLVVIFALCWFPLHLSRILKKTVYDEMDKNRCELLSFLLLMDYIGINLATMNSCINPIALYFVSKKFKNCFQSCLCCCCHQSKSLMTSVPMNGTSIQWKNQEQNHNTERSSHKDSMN
The assay can be described thus: Displacement of endothelin-1 from ETA receptor in rat A10 cells. It counts as cell-based.

The test system of assay [5] is Caenorhabditis elegans. The assay can be described thus: Antinematodal activity against Caenorhabditis elegans after 16 to 24 hrs. It counts as functional. The method, boiled down: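 Model nematode C. elegans exposed to compounds in a bioassay. Lethality was scored over 16-24 h and reported as the concentration in ppm lethal to 90% (LD90) or 50% (LD50) of worms.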

For the molecule `COC(=O)c1cc(O)cc(OC)c1Oc1cc(C)cc(O)c1C(=O)O` [ASTERRIC ACID], the outcome in assay [1], in assay [2] and in assay [3] was inactive. In addition, in assay [4], the 50% inhibitory concentration (IC50) was found to be 10 µM. Further, the LD90 in assay [5] is 50 ppm.
Take `COC(=O)c1cc(O)cc(OC)c1Oc1cc(C)cc(O)c1C(=O)OC` [METHYL ASTERRATE]: the result in assay [1], in assay [2] and in assay [3] was inactive. The same molecule came in with an LD90 in assay [5] of 75 ppm.
For `COC(=O)c1cc(O)cc(OC)c1Oc1cc(C)c(Cl)c(O)c1C(=O)OC` [METHYL CHLOROASTERRATE], the outcome in assay [1], in assay [2] and in assay [3] was inactive. Moreover, the LC50 in assay [5] (Caenorhabditis elegans, read-out: LD50 (the source's name)) was determined as 100 µg/mL (≈ 252 µM).
Consider `COC(=O)c1cc(O)cc(OC)c1Oc1c(Cl)c(C)c(Cl)c(O)c1C(=O)OC` [METYL DICHLOROASTERRATE], for which the result in assay [1], in assay [2] and in assay [3] was inactive. Also, the LD90 in assay [5] came to 75 ppm.
In the case of `COC(=O)c1cc(O)cc(OC)c1C(=O)c1c(O)cc(C)cc1O` [SULOCHRIN], the result in assay [1], in assay [2] and in assay [3] was inactive. The molecule also came in with an LD90 in assay [5] of 50 ppm.
